{"data": "Results gathered from unrelated publications", "target": "Receptor tyrosine-protein kinase erbB-3 (ERBB3, Homo sapiens, UniProt P21860)", "note": "Compare with care: the assays were run in different laboratories."}
{"SMILES": "COc1ccc2c(c1)O[C@H](c1ccc(OC)c(OC)c1)C[C@@H]2NC(=O)C1(c2ccc3c(c2)OC(F)(F)O3)CC1", "read-out": "cell-free assay", "method": "competition with immobilised ligand", "concentration": "1 µM", "remaining binding": "92%"}
{"SMILES": "c1cnn2ncc(-c3ccnc(N4CCC45COC5)n3)c2c1", "read-out": "binding", "concentration": "1 µM", "remaining binding": "86%"}
{"SMILES": "O=C1CCc2cc(Nc3cc(OC4CCOCC4)c([N+](=O)[O-])cc3Cl)ccc2N1", "read-out": "cell-free assay", "method": "competition with immobilised ligand", "concentration": "1 µM", "remaining binding": "98%"}
{"SMILES": "O=C(NCCCN1CCOCC1)c1ccc(Nc2ncc(Cl)c(-c3ccc(Cl)s3)n2)cc1", "read-out": "binding", "method": "competition with immobilised ligand", "concentration": "1 µM", "remaining binding": "91%"}
{"SMILES": "c1cncc(-c2cccc(Nc3nccc(NC4CCCCC4)n3)c2)c1", "read-out": "binding", "method": "competition with immobilised ligand", "concentration": "10 µM", "remaining binding": "84%"}
{"SMILES": "CNC(=O)[C@@H]1CC[C@@H](n2c(-c3ccc4cnccc4c3)nc3ccc(C(=O)NCc4cccc(C(N)=O)c4)cc32)C1", "read-out": "binding", "method": "competition with immobilised ligand", "concentration": "1 µM", "remaining binding": "100%"}
{"SMILES": "CN(CCCC(F)(F)F)c1nccc(-c2cnn3ncccc23)n1", "read-out": "binding", "concentration": "1 µM", "remaining binding": "100%"}
{"SMILES": "CCCOc1ccc([C@H]2[C@H](C(=O)O)[C@@H](c3ccc4c(c3)OCO4)CN2CC(=O)Nc2c(CC)cccc2CC)cc1", "read-out": "cell-free assay", "method": "competition with immobilised ligand", "concentration": "1 µM", "remaining binding": "78%"}
{"SMILES": "Cc1cnc(Nc2ccc(C(=O)N3CCC(N4CCCC4)CC3)cc2)nc1-c1cc2ccccc2s1", "read-out": "binding", "method": "competition with immobilised ligand", "concentration": "1 µM", "remaining binding": "89%"}
{"SMILES": "COc1cnc(Nc2cccc(S(N)(=O)=O)c2)nc1N1CCN(c2ccccc2)C(=O)C1", "read-out": "binding", "method": "competition with immobilised ligand", "concentration": "1 µM", "remaining binding": "98%"}
{"SMILES": "COc1ccc2c(O[C@@H]3C[C@H]4C(=O)N[C@]5(C(=O)O)CC5/C=C\\CCCCC[C@H](NC(=O)OC5CCCC5)C(=O)N4C3)cc(-c3csc(NC(=O)C(C)C)n3)nc2c1C (stereo partly shown)", "read-out": "cell-free assay", "method": "competition with immobilised ligand", "concentration": "1 µM", "remaining binding": "88%"}
{"SMILES": "O=C(c1ccc(Nc2ncc(Cl)c(-c3cc4ccccc4s3)n2)cc1)N1CCC(N2CCCC2)CC1", "read-out": "binding", "method": "competition with immobilised ligand", "concentration": "1 µM", "remaining binding": "81%"}
{"SMILES": "Cc1noc([C@H]2C[C@@H](c3ccc(C(F)(F)F)cc3)CN(C(=O)N3CCS(=O)(=O)C3)C2)n1", "read-out": "cell-free assay", "method": "competition with immobilised ligand", "concentration": "1 µM", "remaining binding": "100%"}
{"SMILES": "CC1CCCN1c1nccc(-c2cnn3ncccc23)n1 (stereo not shown)", "read-out": "binding", "concentration": "1 µM", "remaining binding": "100%"}
{"SMILES": "CCN1CCN(Cc2ccc(C(=O)Nc3ccc(C)c(Oc4ccc5c(c4)CC(=O)N5)c3)cc2C(F)(F)F)CC1", "read-out": "binding", "method": "competition with immobilised ligand", "concentration": "1 µM", "remaining binding": "100%"}
{"SMILES": "C[C@H]1CCN(c2nccc(-c3cnn4ncccc34)n2)C1", "read-out": "binding", "concentration": "1 µM", "remaining binding": "100%"}
{"SMILES": "O=C(NCC1CCOCC1)c1n[nH]cc1NC(=O)c1c(F)cccc1F", "read-out": "binding", "method": "competition with immobilised ligand", "concentration": "1 µM", "remaining binding": "73%"}
{"SMILES": "F[C@@H]1CCN(c2nccc(-c3cnn4ncccc34)n2)C1", "read-out": "binding", "concentration": "1 µM", "remaining binding": "100%"}
{"SMILES": "CCOC(=O)c1cc2cc(-c3cc(C(=O)NCc4ccc(C(=O)O)cc4)nn3C)ccc2[nH]1", "read-out": "cell-free assay", "method": "competition with immobilised ligand", "concentration": "0.1 µM", "remaining binding": "81%"}
{"SMILES": "COc1ncc2cc3ccccc3nc2c1C#N", "read-out": "cell-free assay", "method": "competition with immobilised ligand", "concentration": "5 µM", "remaining binding": "76%"}
{"SMILES": "N[C@H]1CCN(c2nccc(-c3cnn4ncccc34)n2)C1", "read-out": "binding", "concentration": "1 µM", "remaining binding": "97%"}
{"SMILES": "O=C(NCc1ncc(C(F)(F)F)cc1Cl)c1ccc2c(c1)C1(CCS(=O)(=O)CC1)[C@H](C1CC1)N2S(=O)(=O)c1ccc(F)cc1", "read-out": "cell-free assay", "method": "competition with immobilised ligand", "concentration": "1 µM", "remaining binding": "100%"}
